Source: ChEMBL document CHEMBL2086359, “Tormentic acid derivatives: synthesis and apoptotic activity” (Eur J Med Chem, 2012)
Activity calls are given as the source filed them. The calls are words filed in the database; no cut-off is given here.

How the values were obtained:
[1] = tested on: 8505C; test: Induction of apoptosis in human 8505C cells migration of phosphatidylserine from inner to outer cell membrane at 3.5 uM after 6 hrs by Annexin V-FITC/PI based FACS analysis; format: functional
[2] = tested on: 8505C; test: Induction of apoptosis in human 8505C cells after 24 to 48 hrs by DNA laddering assay; format: functional, cell-based
In short: (§1)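 About 1×10^6 cells were grown in 25 cm2 flasks to 80% and exposed to compound-loaded medium for 24–48 h, with blank medium as control. Cells were collected from the supernatant (300 g, 4 °C), washed in PBS and lysed. Lysates were digested with RNase for 2 h at 37 °C, then with proteinase K for 12 h at 50 °C. DNA was run on agarose gel electrophoresis ([…], 2 h).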

[3] = tested on: 518A2; test: Induction of apoptosis in human 518A2 cells after 24 to 48 hrs by DNA laddering assay; format: functional, cell-based; in short: as §1
[4] = Cytotoxicity against human A253 cells after 96 hrs by SRB assay; format: functional, cell-based
In short: (§2)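 Monolayer cultures kept in RPMI 1640 with 10% heat-inactivated FBS and penicillin/streptomycin at 37 °C, 5% CO2. Exponentially growing cells were seeded and treated 24 h later with serial dilutions (0–30 µM) for 96 h, with DMSO or DMF at most 0.5% final. Cells were fixed with 10% TCA at 4 °C and stained with 0.4% SRB for about 30 min. Plates were washed with 1% acetic acid and the dye dissolved in 10 mM Tris base. Absorbance was read at 570 nm and survival taken relative to untreated controls. IC50 was estimated from dose–response curves, averaged from at least 5 independent experiments.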

[5] = tested on: 8505C; test: Cytotoxicity against human 8505C cells after 96 hrs by SRB assay; format: functional, cell-based; in short: as §2
[6] = tested on: DLD-1; test: Cytotoxicity against human DLD1 cells after 96 hrs by SRB assay; format: functional, cell-based; in short: as §2
[7] = Cytotoxicity against human WW030272 cells after 96 hrs by SRB assay; format: cell-based; in short: as §2
[8] = tested on: A549; test: Cytotoxicity against human A549 cells after 96 hrs by SRB assay; format: functional, cell-based; in short: as §2
[9] = tested on: MCF7; test: Cytotoxicity against human MCF7 cells after 96 hrs by SRB assay; format: functional, cell-based; in short: as §2
[10] = tested on: NIH3T3; test: Cytotoxicity against mouse NIH/3T3 cells after 96 hrs by SRB assay; format: cell-based; in short: as §2
[11] = Cytotoxicity against human 518A2 cells after 96 hrs by SRB assay; format: functional, cell-based; in short: as §2
[12] = tested on: 8505C; test: Induction of apoptosis in human 8505C cells assessed as induction of cell death after 24 to 48 hrs by AO/PI exclusion dye assay; format: functional, cell-based
In short: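 About 1×10^6 cells were grown in 25 cm2 flasks to 80% and given compound-loaded medium for 24–48 h, with blank medium as control. Cells were recovered from the supernatant (300 g, 4 °C), washed and resuspended in PBS. They were mixed 1:1 with AO/PI solution and viewed by fluorescence microscopy: green cells were scored as apoptotic, red as necrotic.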

[13] = tested on: A2780; test: Cytotoxicity against human A2780 cells after 96 hrs by SRB assay; format: functional, cell-based; in short: as §2
[14] = tested on: 8505C; test: Induction of apoptosis in human 8505C cells assessed as migration of phosphatidylserine from inner to outer cell membrane at 30 uM after 6 hrs by Annexin V-FITC/PI based FACS analysis; format: functional
[15] = tested on: 518A2; test: Induction of apoptosis in human 518A2 cells assessed as blebbing of nuclear membrane at 30 uM after 24 hrs by acridine orange based fluorescence microscopy analysis; format: functional, cell-based
In short: (§3)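 They were treated with 30 µM compound, and the next day washed with PBS and stained with acridine orange. Living cells were inspected by fluorescence microscopy for chromatin condensation and nuclear membrane blebbing.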

[16] = tested on: 8505C; test: Induction of apoptosis in human 8505C cells assessed as condensation of chromatin at 30 uM after 24 hrs by acridine orange based fluorescence microscopy analysis; format: functional, cell-based; in short: as §3
[17] = tested on: 8505C; test: Induction of apoptosis in human 8505C cells assessed as blebbing of nuclear membrane at 30 uM after 24 hrs by acridine orange based fluorescence microscopy analysis; format: functional, cell-based; in short: as §3
[18] = tested on: 518A2; test: Induction of apoptosis in human 518A2 cells assessed as condensation of chromatin at 30 uM after 24 hrs by acridine orange based fluorescence microscopy analysis; format: functional, cell-based; in short: as §3

Compound | Activity [1] | Activity [2] | Activity [3] | IC50 [4] [µmol] | IC50 [5] [µmol] | IC50 [6] [µmol] | IC50 [7] [µmol] | IC50 [8] [µmol] | IC50 [9] [µmol] | IC50 [10] [µmol] | IC50 [11] [µmol] | Activity [12] | IC50 [13] [µmol] | Activity [14] | Activity [15] | Activity [16] | Activity [17] | Activity [18]
COC(=O)[C@]12CC[C@@H](C)[C@@](C)(O)[C@H]1C1=CC[C@@H]3[C@@]4(C)C[C@@H](OC(=O)CCl)[C@H](OC(=O)CCl)C(C)(C)[C@@H]4CC[C@@]3(C)[C@]1(C)CC2 | Active | Active | Active | 1.6 | 1.6 | 2.2 | 3.4 | 1.2 | 1.5 | 1.1 | 1.1 | Active | 0.8 | – | – | – | – | –
CC1(C)CC[C@]2(C(=O)O)CC[C@]3(C)C(=CC[C@@H]4[C@@]5(C)C[C@@H](O)[C@H](O)C(C)(C)[C@@H]5CC[C@]43C)[C@@H]2C1 | – | – | – | – | – | – | – | – | – | – | – | Active | – | – | – | – | – | –
C[C@@H]1CC[C@]2(C(=O)O)CC[C@]3(C)C(=CC[C@@H]4[C@@]5(C)C[C@@H](O)[C@H](O)C(C)(C)[C@@H]5CC[C@]43C)[C@@H]2[C@]1(C)O [TOMENTIC ACID] | – | Active | Active | > 30 | 23.4 | 31 | 47.7 | 31 | 32.3 | > 30 | > 30 | Active | > 30 | Active | – | – | – | –
COC(=O)[C@]12CC[C@@H](C)[C@@](C)(O)[C@H]1C1=CC[C@@H]3[C@@]4(C)C[C@@H](O)[C@@H](O)C(C)(C)[C@@H]4CC[C@@]3(C)[C@]1(C)CC2 [EUSCAPHIC ACID METHYL ESTER] | – | Active | Active | 16.4 | 29.3 | 35.8 | 23.4 | 30.6 | 17.8 | > 30 | 27.7 | – | 12.8 | – | – | – | – | –
CC(=O)O[C@H]1[C@H](O)C[C@]2(C)[C@H]3CC=C4[C@H]5[C@](C(=O)O)(CC[C@@H](C)[C@@]5(C)O)CC[C@@]4(C)[C@]3(C)CC[C@H]2C1(C)C | – | Active | Active | > 30 | > 30 | > 30 | – | > 30 | 26.2 | > 30 | > 30 | – | 28.1 | – | – | – | – | –
COC(=O)[C@]12CC[C@@H](C)[C@@](C)(O)[C@H]1C1=CC[C@@H]3[C@@]4(C)C[C@@H](O)[C@H](O)C(C)(C)[C@@H]4CC[C@@]3(C)[C@]1(C)CC2 [TORMENTIC ACID METHYL ESTER] | – | Active | Active | 17 | 42 | 37.4 | 47.5 | – | 31.3 | 15.6 | 31.3 | Active | 23.9 | – | Active | Active | Active | Active
COC(=O)[C@]12CC[C@@H](C)[C@@](C)(O)[C@H]1C1=CC[C@@H]3[C@@]4(C)C[C@H](O)[C@H](O)C(C)(C)[C@@H]4CC[C@@]3(C)[C@]1(C)CC2 | – | Active | Active | 15.3 | > 30 | > 30 | – | > 30 | 22.6 | > 30 | > 30 | – | 18.9 | – | – | – | – | –
COC(=O)[C@]12CC[C@@H](C)[C@@](C)(O)[C@H]1C1=CC[C@@H]3[C@@]4(C)C[C@@H](OC(=O)CCl)[C@H](O)C(C)(C)[C@@H]4CC[C@@]3(C)[C@]1(C)CC2 | – | Active | Active | 4.6 | 4.6 | 3.7 | – | 9.7 | 2.6 | 2.1 | 4.5 | – | 2.6 | – | – | – | – | –
